This is a sample that favours compounds with a hit; in the whole collection about 1.5% have one here.
Rpn11 block: blocks the human proteasome subunit Rpn11 | calls only at 20 µM | 360,000 tested, 0.59% active | O00487 | human 26S proteasome, Ub4-pepOG fluorescence polarization; 20S core pre-blocked with epoxomicin;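 active = inhibition at 20 µM, scaled to each plate's controls, above about 33%, limit read from the data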
TPT1 inh: blocks Candida albicans tRNA 2'-phosphotransferase | 300,000 tested, 0.81% active | AID 1962 | recombinant caTPT1, FP RNA substrate dephosphorylation | inhibition, % at 5 µM;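 active = inhibition above the mean of all tested compounds plus 3 SD, set per screening campaign, cut at about 24% in these data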;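 note: plate controls were DMSO alone for no effect and ferristatin control at 100 nM for full effect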
HNF4A DNA FP: change in binding of human HNF4 alpha to DNA. 360,000 tested, 0.3% active. HNF4a-FITC DNA binding, fluorescence polarization, 1 h. P41235. activity change, % at 10 µM; in the data active = activity change above about 30%, passing the limit was not always enough
Target sequence (P41235 whole entry, looked up): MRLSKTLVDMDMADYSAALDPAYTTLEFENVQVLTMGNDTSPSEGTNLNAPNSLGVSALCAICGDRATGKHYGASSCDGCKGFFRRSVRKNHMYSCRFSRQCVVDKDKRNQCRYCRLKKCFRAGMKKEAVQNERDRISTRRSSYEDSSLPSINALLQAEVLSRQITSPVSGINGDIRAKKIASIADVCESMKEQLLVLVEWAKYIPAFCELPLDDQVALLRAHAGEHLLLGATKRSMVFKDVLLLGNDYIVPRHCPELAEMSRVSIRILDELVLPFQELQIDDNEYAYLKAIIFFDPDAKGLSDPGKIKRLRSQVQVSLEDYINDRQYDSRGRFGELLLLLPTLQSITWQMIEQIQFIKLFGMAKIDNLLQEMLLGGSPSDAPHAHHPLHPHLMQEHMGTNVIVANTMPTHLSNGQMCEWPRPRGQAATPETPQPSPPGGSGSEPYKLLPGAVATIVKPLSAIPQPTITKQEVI
CSN deneddyl inh: CSN deneddylation inhibition; Q92905; 360,000 tested, 0.38% active; Purified CSN, SCF-Nedd8-OG deneddylation, fluorescence polarization; inhibition, % at 12.5 µM;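 active = pattern-corrected inhibition above about 35%, with an unprinted fluorescence ratio check between 0.5 and 1.5, limit read from the data, passing the limit was not always enough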;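 note: 0% = enzyme with substrate and 100% = substrate without enzyme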
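test system = HEK293T-derived human Csn5 enzyme | amount = 0.24 nM Csn5 enzyme, final concentration | medium = Tris/NaCl/DTT buffer, pH 7.5 | schedule = 90 min reaction at room temperature | signal = FP | evaluation = inhibition of Csn5 cleavage, % | compound dosing = single dose of 12.5 µM compound with 0.25% DMSO | probe or stimulus = 10 nM SCFSkp2-Nedd8OG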
Rpn11 confirm: confirmation of human proteasome Rpn11 inhibitors; shares compounds with Rpn11 block; purified human 26S proteasome, Ub4-pepOG fluorescence polarization; proteasome pretreated with epoxomicin; inhibition, % at 20 µM; 1,900 tested, 29% active; AID 602318
MMP-2 counter: MMP-2 (human) inhibition counter-screen; 1,900 tested, 4% active; recombinant MMP-2, FRET peptide cleavage fluorescence; shares compounds with Rpn11 block; AID 602330; inhibition, % at 20 µM;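 note: human MMP-2 activated beforehand with APMA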
Thrombin FP: blocks bovine thrombin, flagging nonselective RPN11 hits | shares compounds with Rpn11 block | 1,900 tested, 13% active | bovine thrombin cleavage of Ub4-pepOG, fluorescence polarization | inhibition, % at 20 µM;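 active = mean inhibition at least 40% at 20 µM, or signal 3 deviations below plate average, so some actives read negative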;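 note: plate controls were thrombin with DMSO for no effect and buffer wells lacking thrombin for full effect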
Starred values were filed as active, the others as inactive; i = inactive; x = no result given; + = active, no number. Cut-off read from the data, not from the text of the source, unless noted: active = inhibition above about 40%; inactive = the rest.

SMILES | Rpn11 block | TPT1 inh | HNF4A DNA FP | CSN deneddyl inh | Rpn11 confirm | MMP-2 counter | Thrombin FP
COCCOC(=O)C1=C(C)NC(=O)NC1c1ccc(-c2cc(Cl)ccc2Cl)o1 (centres undefined) | + | 3 | 16 | -3 | 33 | -27 | 16
CCOC(=O)C1=CCN(S(=O)(=O)c2ccc(Br)cc2)C1c1ccc(C)cc1 (centres undefined) | i | x | 0 | 0 | x | x | x
c1ccc(N2[C@@H]3c4ccccc4C[C@H]2c2ccccc23)cc1 | x | x | 0 | 2 | x | x | x
C=CCn1c(=NC(=O)c2cc(-c3cccs3)nc3ccccc23)sc2cc(S(N)(=O)=O)ccc21 | i | 9 | 3 | 1 | x | x | x
CCOCCCNC(=O)/C(C#N)=C/c1ccc([N+](=O)[O-])o1 | + | 0 | 0 | 6 | 18 | -31 | 18
Cc1cc(/C=C2/SC(=O)NC2=O)c(C)n1-c1ccc(N2CCOCC2)cc1 | i | -5 | 0 | -6 | x | x | x
O=C(Cn1c(C(F)(F)F)nc2ccccc21)N1CCCC1 | + | -2 | -3 | 3 | -20 | -35 | -17
C(=C\c1ccc2ccccc2n1)/c1ccccc1 | i | -1 | 2 | 3 | x | x | x
O=C(CN1C(=O)CNC1=O)Nc1cc(Cl)cc(Cl)c1 | i | x | -5 | -2 | x | x | x
COc1ccc(C(=O)c2[nH]c(N)c(C(=O)NCCc3c[nH]c4ccccc34)c2-c2ccc(OC)c(OC)c2)cc1 | x | x | 1 | -3 | x | x | x
COc1cc(N2N=C(c3ccccc3)CC2c2ccccc2)c(C=O)cc1C=O (centres undefined) | i | -6 | -4 | -2 | x | x | x
COc1ccccc1Cc1c(-c2cccc(Cl)c2)nc2ccc(Br)cn12 | + | x | 35 | 15 | 50* | 0 | 36
COC(=O)c1ccccc1NC(=O)CCS(=O)(=O)c1ccc(Br)cc1 | + | x | -58 | 17 | 114* | 25 | -51
O=C(Nc1ccnc(=O)[nH]1)c1sc2ccccc2c1Cl | + | 0 | 0 | 8 | 3 | 16 | -8
C#CCOc1ccc(C2C(C#N)=C(N)Oc3cc(O)ccc32)cc1 (centres undefined) | + | 8 | 24 | 6 | 4 | -28 | -32
O=C(CN1C(=O)/C(=C/c2ccc(F)cc2)SC1=S)N1CCN(CCc2ccccn2)CC1 | + | 20 | 3 | 12 | 32 | 23 | 37
COc1ccccc1NC(=O)CCC(=O)c1ccc(-c2ccccc2)cc1 | + | 8 | 34 | 5 | 6 | 4 | -1
CCNC(=O)c1c(NC(=O)c2cc(-c3cc(C)cc(C)c3O)n[nH]2)sc2c1CCCC2 | i | x | 3 | 4 | x | x | x
CCOC(=O)Cn1c(=NC(=O)c2nc3ccccc3s2)sc2cc(S(N)(=O)=O)ccc21 | + | -1 | -1 | 2 | 7 | -16 | -5
CN1CCCNc2nc3ccccc3nc21 | + | 9 | 4 | 10 | -3 | -49 | -8
Cn1c(CCNC(=O)c2ccc(Cl)cc2)n[nH]c1=S | + | -3 | 0 | 1 | 8 | 0 | -3
CCc1nnc(NC(=O)Cc2ccc(S(=O)(=O)N3CCCCC3)cc2)s1 | i | x | -3 | 2 | x | x | x
CCCN(CC(=O)Nc1cc(C)on1)S(=O)(=O)c1cccc(C(F)(F)F)c1 | + | -3 | 5 | 1 | -5 | 21 | 1
C=CCn1c(=NC(=O)c2sc3ccccc3c2Cl)sc2cc(S(N)(=O)=O)ccc21 | + | 0 | 3 | 20 | 49* | -19 | 0
COc1cc2c(C#CCCCO)c(-c3ccsc3)oc(=O)c2cc1OC | i | x | 4 | -3 | x | x | x
CC(=O)c1cccc(S(=O)(=O)N2CCN(c3nc4cc(C)cc(C)c4cc3C#N)CC2)c1 | + | 5 | 11 | 11 | 1 | -21 | -11
Cn1ncc([N+](=O)[O-])c1C(=O)NC1CCCCC1 | i | -1 | -6 | -1 | x | x | x
Cc1ccc2nc(C)cc(Nc3ccc([N+](=O)[O-])cc3)c2c1 | + | 3 | 5 | 4 | 34 | -10 | -5

Screening data deposited in PubChem BioAssay by several laboratories.
